This note sets out measurements from ChEMBL document CHEMBL1142301, “2'-deoxy cyclic adenosine 5'-diphosphate ribose derivatives: importance of the 2'-hydroxyl motif for the antagonistic activity of 8-substituted cADPR derivatives” (J Med Chem, 2008).

The nature of test [1]: (§1) Antagonist activity at human cADPR receptor in Jurkat T cells assessed as inhibition of cyclic ADP-ribose-induced calcium release. It counts as functional, cell-based. The procedure, abridged: (§2)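 Jurkat T cells were saponin-permeabilized, resealed 2 h on ice and reloaded with Ca2+ via ATP and a creatine phosphate/creatine kinase regenerating system, in pH 7.2 KCl/HEPES intracellular buffer. Analogue inhibition of Ca2+ release evoked by 30 µM cADPR was followed by fura2 ratio (340/380 nm ex, 495 nm em), calibrated per run. IC50 values were taken from concentration–response curves.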

Test [2] relates to Jurkat. Put plainly: Antagonist activity at human cADPR receptor in Jurkat T cells assessed as inhibition of inositol-1,4,5-triphosphate-induced calcium release. The class given is functional, cell-based. In short, it runs like this: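 Permeabilized, store-reloaded Jurkat T cells in pH 7.2 intracellular buffer with fura2 free acid (ex 340/380 nm, em 495 nm). Analogues were tested at 100 µM against Ca2+ release triggered by 4 µM InsP3.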

The subject of test [3] is Jurkat. The test is described as follows: Agonist activity at human cADPR receptor in Jurkat T cells assessed as stimulation of calcium release at 100 uM. It counts as functional, cell-based. The procedure, abridged:
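Saponin-permeabilized Jurkat T cells in intracellular buffer (20 mM HEPES, 110 mM KCl, 2 mM MgCl2, 5 mM KH2PO4, 10 mM NaCl, pH 7.2) with no extracellular Ca2+. Cells were kept on ice 2 h to reseal stores, then reloaded with ATP plus creatine phosphate/creatine kinase. Compound was added once stores were refilled. Ca2+ read by fura2 free acid (ex 340/380, em 495 nm), calibrated with CaCl2 and EGTA/Tris.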

Test [4] relates to Lytechinus pictus. The test is described as follows: Agonist activity at human cADPR receptor in intact sea urchin egg assessed as stimulation of calcium release. It counts as functional. The procedure, abridged:
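Intact Lytechinus pictus eggs were microinjected with rhod dextran (~10 µM intracellular), then exposed to 100 or 400 µM analogue in the bath. Ca2+ was imaged by confocal microscopy (ex 543 nm, em >560 nm).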

Test [5] concerns Lytechinus pictus. Put plainly: (§3) Agonist activity at human cADPR receptor in sea urchin egg homogenates assessed as stimulation of calcium release. It counts as functional, tissue-based. The procedure, abridged: (§4)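 Lytechinus pictus eggs were spawned by intracoelomic 0.5 M KCl, dejellied and washed. Eggs were homogenized in 250 mM K gluconate, 250 mM N-methylglucamine, 20 mM HEPES, 1 mM MgCl2, pH 7.2, with 1 mM ATP, creatine kinase, phosphocreatine and protease inhibitors. Ca2+ read with 3 µM fluo-3 at 17 °C (ex 506, em 526 nm) in stirred homogenate. EC50/IC50 values come from concentration–response curves.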

For test [6], the system named is Jurkat. Described as §1. It counts as functional, cell-based. In short, it runs like this:
as §2

A short description of test [7]: Antagonist activity at cADPR receptor in sea urchin egg homogenates assessed as inhibition of calcium release. It counts as functional, tissue-based, Lytechinus pictus. The procedure, abridged:
as §4

Test [8] has as its system Jurkat. The test is described as follows: Agonist activity at human cADPR receptor in Jurkat T cells assessed as stimulation of calcium release at 100 uM.
Test [9] can be described thus: as §3. It counts as functional, tissue-based, Lytechinus pictus. The procedure, abridged:
as §4

The source made the active and inactive calls. The calls are words filed in the database; no cut-off is given here.

For the compound `COc1nc2c(N)[n+]3cnc2n1[C@H]1C[C@H](O)[C@@H](COP(=O)(O)OP(=O)([O-])OC[C@H]2O[C@@H]3[C@H](O)[C@@H]2O)O1`, the 50% inhibitory concentration (IC50) in [1] stood at 8 µM. Also, the result in test [2] was inactive. Moreover, in test [3], the result was Active.

With `Nc1c2nc(Br)n3c2nc[n+]1[C@@H]1O[C@H](COP(=O)([O-])OP(=O)(O)OC[C@H]2O[C@@H]3C[C@@H]2O)[C@@H](O)[C@H]1O`, the result in test [3], in [4] and in [5] was Active.

Consider `Nc1c2ccn3c2nc[n+]1[C@@H]1O[C@H](COP(=O)([O-])OP(=O)(O)OC[C@H]2O[C@@H]3C[C@@H]2O)[C@@H](O)[C@H]1O`, for which, in test [6], the result was inactive. Besides, the outcome in test [3] was Active.

Take `Nc1c2nc(-c3ccccc3)n3c2nc[n+]1[C@@H]1O[C@H](COP(=O)([O-])OP(=O)(O)OC[C@H]2O[C@@H]3C[C@@H]2O)[C@@H](O)[C@H]1O`: the result in [3] was Active.

In the case of `Nc1nc2c(N)[n+]3cnc2n1[C@@H]1O[C@H](COP(=O)(O)OP(=O)([O-])OC[C@H]2O[C@@H]3[C@H](O)[C@@H]2O)[C@@H](O)[C@H]1O`, the IC50 in test [7] came out at 0.105 µM; in test [1], 0.2 µM. Besides, the outcome in test [2] was inactive. Besides, the result in test [3] and in test [8] was Active. In addition, in test [9], the concentration giving a half-maximal response (EC50) was determined as 89 µM.

With `Nc1nc2c(N)[n+]3cnc2n1[C@H]1C[C@H](O)[C@@H](COP(=O)(O)OP(=O)([O-])OC[C@H]2O[C@@H]3[C@H](O)[C@@H]2O)O1`, the IC50 in test [7] was determined as 0.22 µM; in test [1], 6 µM. Besides, the result in test [2] was inactive. Also, in test [3], the result was Active. Moreover, in test [9], the EC50 is more than 89 µM.

Consider `Nc1c2ncn3c2nc[n+]1[C@@H]1O[C@H](COP(=O)([O-])OP(=O)(O)OC[C@H]2O[C@@H]3[C@H](O)[C@@H]2O)[C@@H](O)[C@H]1O`, for which the result in test [2] was inactive. In addition, the result in test [3] was Active.

In the case of `Nc1c2nc(-c3ccccc3)n3c2nc[n+]1[C@@H]1O[C@H](COP(=O)([O-])OP(=O)(O)OC[C@H]2O[C@@H]3[C@H](O)[C@@H]2O)[C@@H](O)[C@H]1O`, the result in test [3] was Active.

Regarding `Nc1c2nc(Br)n3c2nc[n+]1[C@@H]1O[C@H](COP(=O)([O-])OP(=O)(O)OC[C@H]2O[C@@H]3[C@H](O)[C@@H]2O)[C@@H](O)[C@H]1O`, the IC50 in [1] turned out to be 10 µM. For the same compound, in test [2], the outcome was inactive. Also, in [3], the result was Active.

Usually IC50 stands for the concentration at which inhibition is half-maximal. As a reminder, the EC50 is the concentration needed to bring the measured effect to its halfway point.
